MEKK2wt PB1 HTS: raises or lowers MEK5 binding to wildtype human MEKK2 PB1 domain; Q9Y2U5; bead flow cytometry, Alexa488-MEK5 binding to MEKK2 WT; actives lie on both sides; binding response (% of control), % at 10 µM; 290,000 compounds, 1.1% hits; in the data active = binding response below about 67% or above about 130%
UBC13 polyUb: human UBC13 polyubiquitination inhibition; P61088; UBC13 polyubiquitin chain formation, TR-FRET; inhibition, % at 20 µM; 330,000 compounds, 0.47% hits; AID 485273; in the data active = inhibition above about 45%, passing the limit was not always enough
Target sequence (P61088 whole entry, looked up): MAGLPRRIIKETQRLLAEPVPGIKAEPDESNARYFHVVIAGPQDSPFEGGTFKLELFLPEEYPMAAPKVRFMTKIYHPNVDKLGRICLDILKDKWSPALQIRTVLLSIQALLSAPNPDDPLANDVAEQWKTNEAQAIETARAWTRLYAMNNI
DSG3 Ab inh: blocks pemphigus antibody binding to human desmoglein-3; P32926; DSG3-coupled beads, scFv-anti-DSG3-GFP binding, flow cytometry; active compounds read low; binding (percent of control), % at 10 µM; 310,000 compounds, 0.48% hits; AID 588358;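 active = binding more than 3 SD below its plate's average and above zero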;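 note: hits lower antibody fragment binding to DSG3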
MEKK3 PB1 HTS: modulators (inhibitors or enhancers) of MEK5 binding to human MEKK3 PB1 domain; bead-based flow cytometry, Alexa488-MEK5 binding to MEKK3; actives lie on both sides; 0 = blocked by unlabeled MEK5, 100 = vehicle; binding response (% of control), % at 10 µM; 290,000 compounds, 1.4% hits;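 active = binding response more than 3 SD above or below the average of its plate-row segment, actives on both sides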;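 note: Alexa488 bead fluorescence after subtracting the streptavidin-only scavenger bead signal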
Target sequence (Q99759 whole entry, looked up, the tested form may be a part): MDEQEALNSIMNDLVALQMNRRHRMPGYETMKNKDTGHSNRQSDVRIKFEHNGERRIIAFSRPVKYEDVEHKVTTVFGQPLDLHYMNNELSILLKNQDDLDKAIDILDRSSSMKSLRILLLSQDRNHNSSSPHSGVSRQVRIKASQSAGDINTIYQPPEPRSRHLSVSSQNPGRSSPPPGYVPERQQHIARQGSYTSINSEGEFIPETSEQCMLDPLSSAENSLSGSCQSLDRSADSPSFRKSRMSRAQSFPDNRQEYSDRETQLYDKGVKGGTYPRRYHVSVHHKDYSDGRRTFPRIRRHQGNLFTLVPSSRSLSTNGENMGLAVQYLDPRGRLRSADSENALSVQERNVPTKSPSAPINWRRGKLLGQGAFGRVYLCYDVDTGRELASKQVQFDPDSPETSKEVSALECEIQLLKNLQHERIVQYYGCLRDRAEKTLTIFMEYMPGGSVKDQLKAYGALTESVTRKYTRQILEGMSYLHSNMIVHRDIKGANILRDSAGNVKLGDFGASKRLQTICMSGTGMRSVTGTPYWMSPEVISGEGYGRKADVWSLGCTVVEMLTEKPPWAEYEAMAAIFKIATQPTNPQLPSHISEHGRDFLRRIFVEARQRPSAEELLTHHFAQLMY
MEKK2 mut-MEK5: signal of MEK5 binding to mutant human MEKK2 PB1 domain. 290,000 compounds, 0.35% hits. AID 1530. percent response, % at 10 µM. bead flow cytometry, Alexa488-MEK5 binding to MEKK2 mutant; in the data active = percent response above about 24%, passing the limit was not always enough
Apaf-1 inh: human Apaf-1 inhibition | reconstituted apoptosome caspase-3 activity, DEVD-Rh110 fluorescence | inhibition, % at 20 µM | 330,000 compounds, 0.71% hits | O14727 | AID 489030; active = inhibition of at least 40% at 20 µM
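detection = Rh110 fluorescence intensity | test system = biochemical Apaf-1 apoptosome reconstitution | also added = cytochrome c and DEVD-Rh110 substrate | schedule = 30 min plus 50 min, RT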
MEKK2wt confirm: raises or lowers MEK5 binding to wildtype human MEKK2, retest | shares compounds with MEKK3 PB1 HTS | bead flow cytometry, Alexa488-MEK5 binding to MEKK2 WT; actives lie on both sides | binding response (% of control), % at 10 µM | 5,900 compounds, 2.4% hits; in the data active = binding response below about 16% or above about 210%; inactive = in between
MEKK2mut confirm: signal of MEK5 binding to mutant human MEKK2, retest | shares compounds with MEKK3 PB1 HTS | bead flow cytometry, Alexa488-MEK5 binding to MEKK2 mutant | percent response, % at 10 µM | 5,900 compounds, 2% hits; in the data active = percent response mostly above about 71%, no sharp cut-off; inactive = mostly below about 38%;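 note: higher means compound restores mutant binding toward wildtype level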
MEKK3 confirm: confirmation of inhibitors of MEK5 binding to human MEKK3. 5,900 compounds, 1.8% hits. binding response (% of control), % at 10 µM. bead flow cytometry, Alexa488-MEK5 binding to MEKK3; active compounds read low. shares compounds with MEKK3 PB1 HTS;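 active = binding response below 72% of control, or above a set upper limit, though filed actives all read lower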;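 note: lower values mean stronger disruption of MEK5 binding to MEKK3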
Each line names hits and unclear results; the compound was inactive in the other large screens (follow-up assays come after a bar, where shown); [ ] = remark or other dose. Only some compounds are listed: those with a hit (about 3.2% of all), similar ones and a draw of the others.

CC(NC(=O)c1ccccc1F)c1nnc(SCC(=O)Nc2nnc(C3CC3)s2)n1C (stereo not drawn)	none (no result: MEKK2wt PB1 HTS, MEKK3 PB1 HTS, MEKK2 mut-MEK5)
Cc1ccnc(NC(c2ccncc2)c2c(C)[nH]c3ccccc23)c1 (stereo not drawn)	none
Cc1nc(C)c(C(=O)NCc2ccc(Cl)cc2)o1	MEKK3 PB1 HTS 76.0[inhibitor] | MEKK2wt confirm inactive | MEKK2mut confirm inactive | MEKK3 confirm inactive
COc1ccc(CCNC(=O)CCN2C(=O)COc3ccccc32)cc1OC	MEKK3 PB1 HTS 81[inhibitor] | MEKK2wt confirm inactive | MEKK2mut confirm inactive | MEKK3 confirm inactive
Cc1cccc[n+]1CC(=O)c1ccc([N+](=O)[O-])cc1	none (no result: MEKK2wt PB1 HTS, UBC13 polyUb, MEKK3 PB1 HTS, MEKK2 mut-MEK5, Apaf-1 inh)
Clc1cccc(CN2CCSCC2)c1	none
Cc1cc(C)n(-c2nc(SCC(=O)O)c3c4c(sc3n2)COC(C)(C)C4)n1	none
N#Cc1nc(COc2ccccc2F)oc1NCCCn1ccnc1	MEKK2wt PB1 HTS 2.0[inhibitor], MEKK3 PB1 HTS 1.0[inhibitor] (no result: DSG3 Ab inh) | MEKK2wt confirm inactive | MEKK2mut confirm inactive | MEKK3 confirm inactive
CC(C)NS(=O)(=O)c1ccc(CCC(=O)Nc2ccc3c(c2)OCCO3)cc1	MEKK3 PB1 HTS 164 | MEKK2wt confirm inactive | MEKK2mut confirm inactive | MEKK3 confirm inactive
Cc1ccc(-c2nc(NCCN(C)C)c3ccccc3n2)cc1	none
N#Cc1ccccc1OCC(=O)NCC(c1cccs1)N1CCOCC1 (stereo not drawn)	none
CCN(CC)S(=O)(=O)c1ccc(C)c(NC(=O)Cn2cnc3cc([N+](=O)[O-])ccc3c2=O)c1	MEKK3 PB1 HTS 69[inhibitor] (no result: DSG3 Ab inh) | MEKK2wt confirm inactive | MEKK2mut confirm inactive | MEKK3 confirm inactive
CC1CN(C(=O)c2ccc(Oc3ccccc3)cc2)CC(C)O1 (stereo not drawn)	MEKK3 PB1 HTS 70[inhibitor] | MEKK2wt confirm inactive | MEKK2mut confirm inactive | MEKK3 confirm inactive
NS(=O)(=O)c1ccc(NC(=S)N2CCN(C(=O)C3CCCO3)CC2)cc1 (stereo not drawn)	none
CCOC(=O)c1cccc(-n2c(C)nc3ccccc3c2=O)c1	none
O=C(Nc1cccc(Cl)c1)c1cccc(Oc2ccc([N+](=O)[O-])cc2Cl)c1	MEKK2wt PB1 HTS 17[inhibitor] | MEKK2wt confirm inactive | MEKK2mut confirm inactive | MEKK3 confirm inactive
Cc1cc(OC(=O)c2c(F)cc(F)cc2F)nc(C)n1	MEKK3 PB1 HTS 149 | MEKK2wt confirm inactive | MEKK2mut confirm inactive | MEKK3 confirm inactive
CCOC(=O)c1c(NC(=O)c2ccc(-n3cnnn3)cc2)sc2c1CCCC2	none (no result: UBC13 polyUb, Apaf-1 inh)
COCCNC(=O)c1ccc(N2CC3CC(C2)c2cccc(=O)n2C3)c(NC(=O)c2ccc(C(C)(C)C)cc2)c1 (stereo not drawn)	none (no result: MEKK2wt PB1 HTS, UBC13 polyUb, MEKK3 PB1 HTS, MEKK2 mut-MEK5, Apaf-1 inh)
O=C(COC(=O)c1ccc[nH]c1=O)NCC12CC3CC(CC(C3)C1)C2	none (no result: MEKK2wt PB1 HTS, DSG3 Ab inh, MEKK3 PB1 HTS, MEKK2 mut-MEK5)
Cc1ccc(S(=O)(=O)N(C)CCCC(=O)n2nc(C)cc2C)cc1	MEKK2wt PB1 HTS 0.0[inhibitor], MEKK3 PB1 HTS 0.0[inhibitor] | MEKK2wt confirm inactive | MEKK2mut confirm inactive | MEKK3 confirm inactive
COc1ccc(-c2cc(C(F)(F)F)n3nc(C(=O)NCc4ccco4)c(Cl)c3n2)cc1	MEKK2wt PB1 HTS 30.0[inhibitor] | MEKK2wt confirm inactive | MEKK2mut confirm inactive | MEKK3 confirm inactive
CC(C)CNC(=O)CSc1nnc2ccccn12	MEKK3 PB1 HTS 53[inhibitor] | MEKK2wt confirm inactive | MEKK2mut confirm inactive | MEKK3 confirm inactive
Cc1ccccc1C(=O)NC1CCN(CC(=O)Nc2ccc3c(c2)OCCO3)CC1	none
CCOc1ccc(-n2c(N)c(-c3nc4ccccc4[nH]3)sc2=S)cc1	none
O=C1c2ccccc2N2C(=O)c3ccccc3C2N1Cc1ccccc1 (stereo not drawn)	MEKK3 PB1 HTS 130 | MEKK2wt confirm inactive | MEKK2mut confirm inactive | MEKK3 confirm inactive
CCCCN(C)CC(O)Cn1cc(/C=C/C(=O)c2ccc(C)cc2)c2ccccc21 (stereo not drawn)	MEKK2wt PB1 HTS 186, MEKK2 mut-MEK5 54 | MEKK2wt confirm inactive | MEKK2mut confirm inactive | MEKK3 confirm inactive
O=C1c2nccnc2C(=O)N1c1ccc(F)cc1	MEKK3 PB1 HTS 130 | MEKK2wt confirm inactive | MEKK2mut confirm inactive | MEKK3 confirm inactive
CCOC(=O)C1CCN(C(=O)c2cc(S(=O)(=O)N3CCOCC3)c(Cl)cc2Cl)CC1	MEKK3 PB1 HTS 82[inhibitor] | MEKK2wt confirm inactive | MEKK2mut confirm inactive | MEKK3 confirm inactive
CCOC(=O)C1CCN(C(=O)COC(=O)COc2ccc(Cl)cc2)CC1	MEKK3 PB1 HTS 37[inhibitor] | MEKK2wt confirm inactive | MEKK2mut confirm inactive | MEKK3 confirm inactive
OC(COc1ccccc1Cl)CN1CCN(CC(O)COc2ccccc2Cl)CC1 (stereo not drawn)	MEKK2wt PB1 HTS 150.0, MEKK2 mut-MEK5 35.0 | MEKK2wt confirm inactive | MEKK2mut confirm inactive | MEKK3 confirm inactive
Cc1ccc(/C=C/C(=O)NCCCN2CCN(CCCNC(=O)/C=C/c3ccc(C)o3)CC2)o1	none
Cc1nc(-n2nnc(CO)c2CO)nc2c1CCC2	MEKK3 PB1 HTS 138 (no result: DSG3 Ab inh) | MEKK2wt confirm inactive | MEKK2mut confirm inactive | MEKK3 confirm inactive
CCc1cc(=O)oc2cc(OCC(=O)NC3CC(C)(C)NC(C)(C)C3)ccc12	none
Cc1ccccc1OCCC(=O)OCC(=O)c1c(N)n(CC(C)C)c(=O)n(C)c1=O	none (no result: DSG3 Ab inh)
CC(C)(CNC(=O)c1cccc(S(=O)(=O)N2CCCCC2)c1)N1CCOCC1	none (no result: MEKK2wt PB1 HTS, UBC13 polyUb, MEKK3 PB1 HTS, MEKK2 mut-MEK5, Apaf-1 inh)
O=C(CSc1nc(-c2ccccc2)c(-c2ccccc2)[nH]1)Nc1ccc2c(c1)OCO2	MEKK3 PB1 HTS 146.0 | MEKK2wt confirm inactive | MEKK2mut confirm inactive | MEKK3 confirm inactive
Cc1cccc(OCC(=O)N/N=C/c2ccccc2C(=O)O)c1	MEKK3 PB1 HTS 132 | MEKK2wt confirm inactive | MEKK2mut confirm inactive | MEKK3 confirm inactive
O=S1(=O)N=C(c2ccccc2)C=C(c2ccccc2)N1	none (no result: MEKK2wt PB1 HTS, UBC13 polyUb, MEKK3 PB1 HTS, MEKK2 mut-MEK5)

Assay outcomes: PubChem BioAssay, several laboratories
